HDAC3 inhib: HDAC3 deacetylase inhibitors, primary screen, biochemical, fluorescence, cell-free homogeneous; inhibition, % at 8.3 µM; recombinant HDAC3, fluorogenic peptide/trypsin coupled; AID 2718, 2010; 320,000 tested, 0.15% active; in the data active = inhibition above about 26%, passing the limit was not always enough; inconclusive = no clear call, values can overlap the other calls
Target sequence (O15379 whole entry, looked up): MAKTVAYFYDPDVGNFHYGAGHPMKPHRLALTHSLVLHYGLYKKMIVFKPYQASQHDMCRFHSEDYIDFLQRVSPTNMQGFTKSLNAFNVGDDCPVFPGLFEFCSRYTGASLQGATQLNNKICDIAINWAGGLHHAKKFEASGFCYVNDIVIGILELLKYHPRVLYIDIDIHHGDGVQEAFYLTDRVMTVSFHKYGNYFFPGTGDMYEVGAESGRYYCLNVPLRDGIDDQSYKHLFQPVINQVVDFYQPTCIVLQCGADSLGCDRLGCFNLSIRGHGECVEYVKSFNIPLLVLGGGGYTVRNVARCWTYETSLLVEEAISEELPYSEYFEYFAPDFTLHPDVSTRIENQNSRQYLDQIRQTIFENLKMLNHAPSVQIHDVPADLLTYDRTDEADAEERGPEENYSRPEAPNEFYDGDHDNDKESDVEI
T cruzi repl: inhibitors of intracellular T. cruzi growth, primary screen, luminescence, NIH3T3 host cells. inhibition, % (test concentration not listed). T. cruzi beta-gal in NIH3T3, 90 h. 300,000 tested, 1.4% active;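 active = mean inhibition across valid replicates above about 55%, limit read from the data; inconclusive = mean below that limit but half or more replicates reach it; inactive = mean below it, under half of replicates reach it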;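 also: signal also drops with host cell toxicity which is not excluded here; higher percent means less beta-gal luminescence so fewer parasites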
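compound dosing = single 50 nL compound addition per well in DMSO | material = NIH/3T3 host cells with β-galactosidase reporter T. cruzi | input = 5,000 host fibroblasts per well | timing = ≥90 h infection period, 3 h prior cell attachment | read-out basis = percent inhibition of parasite-derived β-gal signal | detection = GalScreen β-gal luminescence, detergent lysis, 60 min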
AI-2 QS modul: Vibrio harveyi AI-2 quorum sensing modulators, primary screen, JMH597 strain, luminescence/OD600 ratio; Vibrio harveyi JMH597 AI-2 luminescence/OD600 ratio, 9 h; stronger effect = lower value; strain lacks LuxN and CqsS sensors; 0 = neutral-control median; activity change, % at 7.5 µM; 300,000 tested, 0.4% active; in the data active = activity change below about -75%, passing the limit was not always enough; inconclusive = no clear call, values can overlap the other calls;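 also: luminescence divided by OD600 gain over 9 h not by final OD600 alone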
Efflux pump mplx: inhibitors of Candida efflux pumps in yeast, primary screen, S. cerevisiae, Nile Red, multiplex; inhibition, % at 10 µM; 330,000 tested, 0.44% active; S. cerevisiae Candida pump triplex;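 active = plate passing quality check with inhibition over a set limit, or well fluorescence over plate mean plus 4 SD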;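 also: Nile Red retained in pooled yeast measured as flow cytometry median fluorescence; higher means more Nile Red kept so more efflux inhibition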
PolyA inhibitor: polyadenylation inhibitors in yeast reporter cells, primary screen, luminescence, S. cerevisiae. 300,000 tested, 0.02% active. S. cerevisiae SKY197-pL101 polyadenylation reporter, beta-gal luminescence; efflux-impaired pdr1/pdr3 knockout yeast; score 100 = 6 SD above DMSO. activity score, % at 12 µM. AID 1875, 2009;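 active = lowest replicate activity score at least 50, where 100 means six control SD above control mean; inconclusive = lowest score under 50 but half or more replicates reach 50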;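 also: yeast exposed to compound for 9 h at 30 °C; higher score means more reporter readthrough which indicates perturbed polyadenylation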
Of the large screens only hits and unclear results are named; the others gave an inactive call; ! = a repeat was not active. Compounds with a hit are over-represented: about 2.2% of the library has one in this group of screens.

CN1CCN(c2ccc(S(=O)(=O)N3CCCCC3)cc2NC(=O)/C=C/c2ccc(Cl)c([N+](=O)[O-])c2)CC1	T cruzi repl 60
c1ccc(Cn2c3ccccc3c3nnc(SCCN4CCCCC4)nc32)cc1	T cruzi repl 69.0
C=C1CCN([C@@H](Cc2ccccc2)C(=O)NC2CCN(Cc3ccccc3)CC2)S(=O)(=O)c2ccccc21	none (no result: Efflux pump mplx)
COc1cc(/C=N/N=C(N)N)ccc1OCc1ccccc1Cl	T cruzi repl 55
O=C(CCl)N=c1sccn1Cc1ccccc1Cl	T cruzi repl 60.9 (no result: HDAC3 inhib)
CN1CCC(N(C)S(=O)(=O)c2ccc(NC(=O)COc3ccc(F)cc3)cc2)CC1	T cruzi repl 58 (no result: HDAC3 inhib)
CC(C)C[C@H](NC(=O)OC(C)(C)C)C(=O)N/N=C/C1=Cc2ccccc2OC1C (some centres not stated)	T cruzi repl 69
COCCNC(=O)/C(C#N)=c1\s/c(=C\c2ccccc2OC(F)F)c(=O)n1Cc1ccccc1	none
Nc1c2ccccc2nc2ccccc12	T cruzi repl 69.2!
C/C(=N\NC(=O)c1nn(C)c(C)c1Br)c1ccc(NC(=O)c2ccccc2F)cc1	none
CCO[C@@H]1OC(C(=O)N2CCN(Cc3ccc4c(c3)OCO4)CC2)=C[C@H](C2CCCCC2)[C@H]1CCCO	T cruzi repl 72
Nc1nc(-c2ccco2)nn1C(=O)c1ccccc1	HDAC3 inhib 35.3, PolyA inhibitor inconclusive
Cc1nc(C2CCC3C4CCC5=CC(=O)CC[C@]5(C)C4CC[C@]23C)cs1 (some centres not stated)	Efflux pump mplx 2.0
Nc1ccc(S(=O)(=O)Nc2nc3ccccc3o2)cc1	none
Cc1ccc(CNCc2ccccc2Cl)cc1	none
COCC1CCN(C(=O)C2CCC(=O)N(C3CCCCCC3)C2)CC1 (configuration not stated)	none
C[C@H]1CN=C(N(C)C)N1CCC1CCCCC1	none (no result: T cruzi repl, AI-2 QS modul, PolyA inhibitor)
NS(=O)(=O)c1ccc(N/N=C/c2cn(-c3ccccc3)nc2-c2cccs2)cc1	none (no result: HDAC3 inhib)
COC(=O)c1sccc1NC(=O)Nc1ccc(C(C)=O)cc1	none (no result: T cruzi repl, PolyA inhibitor)
COc1ccc(C(=O)n2nc(-c3ccc(OC)cc3)nc2N)cc1	HDAC3 inhib 59
Cc1ccc(C(=O)N(CCCN(C)C)c2nc3ccc(Cl)cc3s2)cc1C	T cruzi repl 69.5
CC(=O)C1=NN(c2ccccc2)C2(S1)S/C(=C\c1ccccc1)C(=O)N2c1ccccc1 (configuration not stated)	none
Clc1ccc(COc2cccc(CNCc3ccncc3)c2)cc1	T cruzi repl 70.1
COC(=O)c1ccc(-c2sc3nc(N4CCOCC4)c4c(c3c2N)CCCC4)o1	T cruzi repl 66.6
Cn1c(-c2cccc(Br)c2)cnc1NCc1ccccc1O	none
O=S(=O)(Cc1cc(Sc2ccc(Cl)cc2)nc(-c2ccccc2)n1)c1ccccc1	T cruzi repl 54.6
Cc1cc2cc(CNC(=O)c3cc4ccccc4o3)ccc2n1C	T cruzi repl 65.0 (no result: PolyA inhibitor)
COc1ccc2nc(NC(=O)CSc3nnnn3C3CCCCC3)sc2c1	none
C=CCNC(=O)NC(=O)COC(=O)CNS(=O)(=O)c1ccc(F)c(F)c1F	none
CC1CCN(S(=O)(=O)c2ccc(NC(=O)CN3CCCCCC3)cc2)CC1	none
O=C(Nc1ccccc1C(=O)O)c1cc(S(=O)(=O)N2CCCCC2)c(Cl)cc1Cl	T cruzi repl 58.1
O=C(Nc1nnc(-c2ccc(F)cc2)o1)C1CCCN1S(=O)(=O)c1cccs1 (configuration not stated)	none
O=C(NC1CCCN(CCc2ccccc2)C1)C1CCCC1 (configuration not stated)	T cruzi repl 55
CCOc1ccc(/C=C(\C)C(=O)c2c(C)cc(C)[nH]c2=O)cc1	none
Cc1ccc(OCCn2c(NC(=O)c3ccco3)nc3ccccc32)cc1	none
CC[C@]12c3[nH]c4ccc(Cl)cc4c3CCN1C(=O)[C@@H](CC(=O)NC/C=C(\C)CCC=C(C)C)C[C@@H]2C(=O)N1CCN(C(=O)C2CC2)CC1	none (no result: HDAC3 inhib, T cruzi repl, AI-2 QS modul, PolyA inhibitor)
Cc1nn(-c2ccccc2)c(Cl)c1/C=N/Nc1nc2ccccc2n1C	T cruzi repl 55
O=c1oc2cc(Br)ccc2n1Cc1ccccc1	none
Cc1ccc(C(=O)NCC(=O)OCC(=O)Nc2ccccc2[N+](=O)[O-])cc1	none
COc1ccc(-n2c(SCC(=O)C(C)(C)C)nc3c(sc(=S)n3-c3ccccc3)c2=O)c(OC)c1	T cruzi repl 60
Cc1c(Cc2ccccc2)c(NCCN(C)C)n2c(nc3ccccc32)c1C#N	T cruzi repl 56
O=C(CCl)N(c1ccccc1)c1c[nH]c2ccccc12	none
Cc1ccc(S(=O)(=O)N2CCCCC2)cc1NC(=O)Nc1ccc(Cl)cc1Cl	T cruzi repl 54.9 (no result: PolyA inhibitor)
Cc1ccc(-c2csc(NC(=O)c3ccc(C)o3)n2)cc1	none
CN(C)CCOc1ccc(-c2c(-c3ccsc3)sc3ccccc23)cc1	none (no result: T cruzi repl, AI-2 QS modul, PolyA inhibitor)
CCN(CC)CCNC(=S)Nc1ccc2nc(N3CCCC3)cc(C)c2c1	none (no result: HDAC3 inhib)
CCc1cccc2c(C(=O)CN3C(=O)NC(C)(c4cccc5ccccc45)C3=O)c[nH]c12 (configuration not stated)	HDAC3 inhib inconclusive, T cruzi repl 66
CCOC(=O)c1nc(Nc2ccc(Nc3ccccc3)cc2)c2ccccc2n1	none (no result: HDAC3 inhib, Efflux pump mplx)
COC(=O)C1=CN(c2cc(C)cc(C)c2)C=C(C(=O)OC)C1c1cccc(F)c1	T cruzi repl 55.5
O=C(Nc1ccccc1-c1nc2ccccc2[nH]1)c1sc2ccccc2c1Cl	T cruzi repl 60.3
CN(CC(=O)Nc1ccc(F)c(F)c1F)c1cnccn1	T cruzi repl 63.7
O=C(NC1CCN(Cc2ccccc2)CC1)c1cccc(S(=O)(=O)Nc2ccc(SC(F)F)cc2)c1	none (no result: T cruzi repl, AI-2 QS modul, PolyA inhibitor)
COCCNC(=O)COc1coc(CN2CCN(Cc3ccccc3)CC2)cc1=O	none
CN(C)CCCn1c(SCC(=O)Nc2nc(-c3cccc(Br)c3)cs2)nc2ccccc2c1=O	T cruzi repl 68.3
COC(=O)C1=C(Nc2ccc(C)cc2)C=C(C)C(C(=O)OC)C1c1cccc(OC)c1 (configuration not stated)	T cruzi repl 58.0
CCN(CCn1cccn1)C(=O)c1cc(COc2cc(C)ccc2C)on1	none
CC1CN(S(=O)(=O)c2ccc(C(=O)Nc3nnc(-c4ccc5c(c4)CCCC5)o3)cc2)CC(C)O1 (configuration not stated)	T cruzi repl 61
